# Assays:
# [1] = Permeability of compound at pH 7.4 by PAMPA; assay type: ADME; conditions: read-out: permeability
# [2] = Clearance in human liver microsomes at 1 uM after 15 to 30 mins by LC/MS/MS analysis; assay type: ADME; conditions: read-out: CLH
# Method in brief: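 Incubated with 0.2 mg/mL microsomal protein in 50 mM potassium phosphate, pH 7.4. Reaction started with an NADPH-generating system (MgCl2, glucose-6-phosphate, β-NADP+, G6P dehydrogenase). Stopped with acetonitrile at 15 and 30 min, then analysed for remaining compound. Metabolic velocity taken as the slope of the concentration-time plot.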
# CYP3A4 = CYP3A4 (Homo sapiens, UniProt P08684); assay: Reversible inhibition of CYP3A4 in human liver microsomes at 10 uM using midazolam as substrate incubated for 10 mins by LC/MS/MS analysis; assay type: ADME; conditions: probe midazolam
# Sequence of CYP3A4 (P08684 whole entry): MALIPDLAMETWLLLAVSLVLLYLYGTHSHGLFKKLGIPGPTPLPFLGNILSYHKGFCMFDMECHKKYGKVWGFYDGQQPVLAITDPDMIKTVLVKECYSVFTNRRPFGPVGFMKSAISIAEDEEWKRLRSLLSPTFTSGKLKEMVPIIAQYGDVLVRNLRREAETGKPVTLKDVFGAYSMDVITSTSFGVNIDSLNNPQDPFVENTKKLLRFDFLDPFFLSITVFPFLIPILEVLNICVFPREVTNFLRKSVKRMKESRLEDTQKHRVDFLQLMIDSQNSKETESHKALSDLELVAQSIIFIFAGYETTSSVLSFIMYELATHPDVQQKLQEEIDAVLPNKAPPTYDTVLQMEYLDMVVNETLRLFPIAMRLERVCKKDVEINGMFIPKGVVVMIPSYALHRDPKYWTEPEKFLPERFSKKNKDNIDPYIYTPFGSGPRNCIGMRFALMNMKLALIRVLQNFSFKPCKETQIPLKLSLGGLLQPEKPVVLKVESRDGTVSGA
# Method in brief: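 Midazolam incubated with 0.1 mg/mL microsomes and test compound at 37 °C. Stopped with acetonitrile/water and centrifuged. 1'-Hydroxymidazolam peak measured in the supernatant.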
# [3] = molecular target: Voltage-gated inwardly rectifying potassium channel KCNH2 (Homo sapiens, UniProt Q12809); assay: Inhibition of human ERG channel expressed in CHO cells assessed as peak tail current at 10 uM incubated for 5 mins by patch-clamp assay; assay type: cell-based; conditions: cho, 5 min, 10 µM
# Sequence of Voltage-gated inwardly rectifying potassium channel KCNH2 (Q12809 whole entry): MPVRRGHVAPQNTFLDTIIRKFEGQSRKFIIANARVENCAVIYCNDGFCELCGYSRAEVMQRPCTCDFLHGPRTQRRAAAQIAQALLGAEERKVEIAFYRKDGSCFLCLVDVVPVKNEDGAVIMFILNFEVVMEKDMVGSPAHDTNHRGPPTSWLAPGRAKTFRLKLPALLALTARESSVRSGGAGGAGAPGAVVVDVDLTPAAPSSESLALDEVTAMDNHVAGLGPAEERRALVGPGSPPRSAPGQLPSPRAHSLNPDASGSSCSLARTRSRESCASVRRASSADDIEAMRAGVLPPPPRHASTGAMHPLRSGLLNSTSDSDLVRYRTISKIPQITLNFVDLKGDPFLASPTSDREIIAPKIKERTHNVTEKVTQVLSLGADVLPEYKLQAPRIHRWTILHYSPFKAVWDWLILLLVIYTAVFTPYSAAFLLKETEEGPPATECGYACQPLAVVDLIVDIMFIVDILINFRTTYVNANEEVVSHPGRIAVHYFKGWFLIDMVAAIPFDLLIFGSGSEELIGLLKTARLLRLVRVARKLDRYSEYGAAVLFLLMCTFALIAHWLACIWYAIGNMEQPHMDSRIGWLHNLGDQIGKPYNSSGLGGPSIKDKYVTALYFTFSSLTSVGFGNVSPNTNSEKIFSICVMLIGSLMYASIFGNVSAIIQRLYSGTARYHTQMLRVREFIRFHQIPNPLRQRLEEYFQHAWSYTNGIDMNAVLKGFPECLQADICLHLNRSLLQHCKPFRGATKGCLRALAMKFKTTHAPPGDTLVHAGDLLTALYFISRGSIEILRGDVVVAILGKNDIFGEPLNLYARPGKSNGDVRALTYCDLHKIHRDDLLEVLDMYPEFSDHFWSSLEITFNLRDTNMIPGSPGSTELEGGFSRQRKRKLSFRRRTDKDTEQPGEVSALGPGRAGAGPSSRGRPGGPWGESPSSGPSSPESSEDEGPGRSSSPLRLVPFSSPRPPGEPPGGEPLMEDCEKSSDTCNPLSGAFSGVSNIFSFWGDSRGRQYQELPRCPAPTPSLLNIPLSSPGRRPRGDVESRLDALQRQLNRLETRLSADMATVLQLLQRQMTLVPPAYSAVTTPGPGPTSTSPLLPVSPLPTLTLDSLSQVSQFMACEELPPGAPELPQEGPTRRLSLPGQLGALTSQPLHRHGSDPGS
# Method in brief: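 CHO cells stably expressing hERG, grown at 32 °C, 5% CO2 in Ham's F-12 with 10% FBS and 500 µg/mL Geneticin. Population patch clamp with PBS (Ca/Mg) outside, KCl/MgCl2/EGTA/HEPES pH 7.3 inside, amphotericin B perforation. Holding −80 mV, step to 40 mV 2 s, then −50 mV 2 s. Peak tail current taken before and after 5 min compound exposure, inhibition = 100 − post/pre×100, n = 3 or 4.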
compound,measurement,setting,value
Cl.N=c1c(C(N)=O)cc(Cl)cn1Cc1cccc(Cl)c1,Papp,[1],11.6 ×10⁻⁶ cm/s
same,microsomal CLint at 1 µM,[2],3 µL/min/mg
same,"inhibition at 10 min, 10 µM",CYP3A4,-1.6%
same,inhibition (INH),[3],47%

# From ChEMBL document CHEMBL3797060, “Discovery of 5-Chloro-1-(5-chloro-2-(methylsulfonyl)benzyl)-2-imino-1,2-dihydropyridine-3-carboxamide (TAK-259) as a Novel, Selective, and Orally Active α1D Adrenoceptor Antagonist with Antiurinary Frequency Effects: Reducing Human Ether-a-go-go-Related Gene (hERG) Liabilities” (J Med Chem, 2016)
